Measurements taken from ChEMBL document CHEMBL2203148, “Increased selectivity toward cytoplasmic versus mitochondrial ribosome confers improved efficiency of synthetic aminoglycosides in fixing damaged genes: a strategy for treatment of genetic diseases caused by nonsense mutations” (J Med Chem, 2012).
pIC50: −log10 of the molar value. In brackets after ≈: the same amount, converted by molar mass. Structures can show the parent of a compound that is named as a salt. Activity calls are given as the source filed them. No cut-off for these calls is given here.

Assays:
[1] = Selectivity ratio of IC50 for ribosome-mediated protein synthesis in rabbit reticulocytes to IC50 for ribosome S30 subunit-mediated protein synthesis in Escherichia coli
Ribosome [2] = assay: Inhibition of ribosome-mediated translation of IDUA Q70X nonsense mutant gene expressed in rabbit reticulocytes harboring p2luc plasmid after 16 hrs by dual luciferase reporter gene assay; assay type: subcellular; parameters: scale not given: the % may be the effect or the level left
[3] = (§1) Cytotoxicity against human HEK293 cells assessed as cell viability after 48 hrs by XTT based calorimetric assay; conditions: HEK293 cells, read-out: LC50
Summary of the method: (§2)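 Cells seeded at 5,000/well in DMEM with 10% FBS and 1% glutamine at 37 °C, 5% CO₂; after overnight culture, graded aminoglycoside concentrations added for a further 48 hr. XTT viability read-out with 3 hr incubation by optical density, viability expressed relative to untreated cultures; LC50 fitted from concentration-response curves of at least three independent experiments.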

Ribosome [4] = assay: Inhibition of ribosome-mediated protein synthesis in rabbit reticulocytes after 60 mins by coupled transcription/translation assay; assay type: subcellular, Oryctolagus cuniculus
Summary of the method: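 Eukaryotic inhibition used the TNT T7 Quick coupled transcription/translation system with T7 control luciferase DNA. Varied aminoglycoside concentrations were incubated with the 10 µl reaction at 30 °C for 60 min and ice-cooled 5 min. Samples were diluted in the same buffer and luminescence was read on adding luciferase reagent. IC50 was fitted from at least three independent experiments.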

[5] = Inhibition of ribosome S30 subunit-mediated protein synthesis in Escherichia coli after 60 mins by coupled transcription/translation assay
Summary of the method: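 Prokaryotic coupled transcription/translation with a luciferase read-out. Varied aminoglycoside concentrations were incubated with the 10 µl reaction at 37°C for 60 min, then ice-cooled 5 min. Samples were diluted in tris-phosphate (25 mM, pH 7.8), DTT, CDTA, glycerol, Triton X-100 and BSA, and luminescence was read on adding luciferase reagent. IC50 was fitted from at least three independent experiments.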

Escherichia coli = assay: Antibacterial activity against Escherichia coli R477/100 by microdilution method; assay type: functional
Ribosome [6] = assay: Inhibition of ribosome-mediated translation of PCDH15 R245X nonsense mutant gene expressed in rabbit reticulocytes harboring p2luc plasmid after 16 hrs by dual luciferase reporter gene assay; assay type: subcellular; parameters: scale not given: the % may be the effect or the level left
Ribosome [7] = assay: Inhibition of ribosome-mediated translation of DMD R3381X nonsense mutant gene expressed in rabbit reticulocytes harboring p2luc plasmid after 16 hrs by dual luciferase reporter gene assay; assay type: subcellular; parameters: scale not given: the % may be the effect or the level left
Ribosome [8] = assay: Inhibition of ribosome-mediated translation of CFTR G542X nonsense mutant gene expressed in rabbit reticulocytes harboring p2luc plasmid after 16 hrs by dual luciferase reporter gene assay; assay type: subcellular; parameters: scale not given: the % may be the effect or the level left
Ribosome [9] = assay: Inhibition of ribosome-mediated translation of PCDH15 R3X nonsense mutant gene expressed in rabbit reticulocytes harboring p2luc plasmid after 16 hrs by dual luciferase reporter gene assay; assay type: subcellular; parameters: scale not given: the % may be the effect or the level left
Ribosome [10] = assay: Inhibition of ribosome-mediated translation of CFTR W1282X nonsense mutant gene expressed in rabbit reticulocytes harboring p2luc plasmid after 16 hrs by dual luciferase reporter gene assay; assay type: subcellular; parameters: scale not given: the % may be the effect or the level left
HFF = assay: Cytotoxicity against human HFF cells assessed as cell viability after 48 hrs by XTT based calorimetric assay relative to control; summary of the method: as §2
Bacillus subtilis = assay: Antibacterial activity against Bacillus subtilis ATCC-6633 by double-microdilution method; assay type: functional, organism-based
[11] = biological target: mitochondrial ribosome (Homo sapiens); assay: Inhibition of mitochondrial ribosome-mediated protein synthesis in human HeLa cells assessed as {35S]methionine incorporation by autoradiography
HEK293 = assay: as §1; conditions: hek293, 48 h, read-out: LC50 (the source's name); summary of the method: as §2
HeLa = assay: Ratio of compound IC50 to gentamicin IC50 for inhibition of mitochondrial ribosome- protein synthesis in human HeLa cells; assay type: subcellular

Row | Compound | Ratio IC50 [1] | Activity (Ribosome [2]) | CC50 at 48 h [3] | pIC50 (Ribosome [4]) | pIC50 [5] | MIC (Escherichia coli) | Activity (Ribosome [6]) | Activity (Ribosome [7]) | Activity (Ribosome [8]) | Activity (Ribosome [9]) | Activity (Ribosome [10]) | Activity (HFF) | Activity (Bacillus subtilis) | pIC50 [11] | CC50 (HEK293) | Ratio IC50 (HeLa)
1 | C[C@@H](N)[C@H]1O[C@@H](O[C@@H]2[C@@H](O)[C@H](NC(=O)[C@@H](O)CCN)C[C@H](N)[C@H]2O[C@H]2O[C@H]([C@@H](C)O)[C@@H](O)[C@H](O)[C@H]2N)[C@H](O)[C@@H]1O | 0.5 | Dose-dependent effect | 5400 µM | 6.05 | 5.74 | 384 µM (≈ 224 µg/mL) |  |  |  |  |  |  |  |  |  | 
2 | C[C@@H](O)[C@H]1O[C@H](O[C@H]2[C@H](O[C@@H]3O[C@H](CN)[C@@H](O)[C@H]3O)[C@@H](O)[C@H](NC(=O)[C@@H](O)CCN)C[C@@H]2N)[C@H](N)[C@@H](O)[C@@H]1O | 2.9 | 50% | 5800 µM | 5.55 | 6.00 | 556 µM (≈ 317 µg/mL) | 50% | 50% | 50% | 50% | 50% |  |  |  |  | 
3 | C[C@H](N)[C@H]1O[C@@H](O[C@@H]2[C@@H](O)[C@H](N)C[C@H](N)[C@H]2O[C@H]2O[C@H]([C@@H](C)O)[C@@H](O)[C@H](O)[C@H]2N)[C@H](O)[C@@H]1O | 1.3 | 50% | 5400 µM | 5.82 | 5.96 | 768 µM (≈ 371 µg/mL) | 50% | 50% | 50% | 50% | 50% |  |  |  |  | 
4 | CN[C@@H]1[C@@H](O)[C@@H](O[C@@H]2[C@@H](O)[C@H](O[C@H]3O[C@H]([C@@H](C)O)[C@@H](O)[C@H](O)[C@H]3N)[C@@H](N)C[C@H]2N)OC[C@]1(C)O.O=S(=O)(O)O [GENETICIN SULFATE SALT] |  |  |  | 5.70 | 8.00 | 9 µM |  |  |  |  |  | Non-toxic | Active |  |  | 
5 | NC[C@@H]1O[C@H](O[C@H]2[C@@H](O)[C@H](O[C@@H]3[C@@H](O)[C@H](N)C[C@H](N)[C@H]3O[C@H]3O[C@H](CO)[C@@H](O)[C@H](O)[C@H]3N)O[C@@H]2CO)[C@H](N)[C@@H](O)[C@@H]1O [PAROMOMYCIN SULFATE] | 1120 |  |  | 4.24 | 7.30 | 22 µM |  |  |  |  |  |  |  |  |  | 
6 | C[C@@H](O)[C@H]1O[C@H](O[C@H]2[C@H](O[C@@H]3O[C@H](CN)[C@@H](O)[C@H]3O)[C@@H](O)[C@H](N)C[C@@H]2N)[C@H](N)[C@@H](O)[C@@H]1O | 15 | 20% | 22200 µM |  | 5.96 |  | 20% | 20% | 20% | 20% | 20% |  |  |  |  | 
7 | C[C@H](N)[C@H]1O[C@@H](O[C@@H]2[C@@H](O)[C@H](N)C[C@H](N)[C@H]2O[C@H]2O[C@H](CO)[C@@H](O)[C@H](O)[C@H]2N)[C@H](O)[C@@H]1O | 7.9 |  |  | 4.80 | 5.70 | 2660 µM (≈ 1250 µg/mL) |  |  |  |  |  |  |  |  |  | 
8 | C[C@@H](N)[C@H]1O[C@@H](O[C@@H]2[C@@H](O)[C@H](NC(=O)[C@@H](O)CCN)C[C@H](N)[C@H]2O[C@H]2O[C@H](CO)[C@@H](O)[C@H](O)[C@H]2N)[C@H](O)[C@@H]1O | 5.7 |  |  | 5.34 | 6.10 | 1060 µM (≈ 602 µg/mL) |  |  |  |  |  |  |  |  |  | 
9 | C[C@@H](N)[C@H]1O[C@@H](O[C@@H]2[C@@H](O)[C@H](N)C[C@H](N)[C@H]2O[C@H]2O[C@H]([C@@H](C)O)[C@@H](O)[C@H](O)[C@H]2N)[C@H](O)[C@@H]1O | 4.3 | 20% | 16500 µM | 5.10 | 5.72 | 1540 µM (≈ 741 µg/mL) | 20% | 20% | 20% | 20% | 20% |  |  |  |  | 
10 | GENTAMICIN SULFATE [listing 1 of 2 here] |  |  |  | 4.21 |  |  |  |  |  |  |  |  |  | 4.59 | 2500 µM | 
11 | C[C@H](N)[C@H]1O[C@@H](O[C@@H]2[C@@H](O)[C@H](NC(=O)[C@@H](O)CCN)C[C@H](N)[C@H]2O[C@H]2O[C@H]([C@@H](C)O)[C@@H](O)[C@H](O)[C@H]2N)[C@H](O)[C@@H]1O | 0.4 |  | 5100 µM | 6.15 | 5.74 | 384 µM (≈ 224 µg/mL) |  |  |  |  |  |  |  |  |  | 
12 | NCC[C@H](O)C(=O)N[C@@H]1C[C@H](N)[C@@H](O[C@H]2O[C@H](CO)[C@@H](O)[C@H](O)[C@H]2N)[C@H](O[C@@H]2O[C@H](CN)[C@@H](O)[C@H]2O)[C@H]1O | 151 |  | 5500 µM | 4.62 | 6.70 | 588 µM (≈ 327 µg/mL) |  |  |  |  |  |  |  |  |  | 19
13 | NC[C@H]1O[C@@H](O[C@@H]2[C@@H](O)[C@H](N)C[C@H](N)[C@H]2O[C@H]2O[C@H](CO)[C@@H](O)[C@H](O)[C@H]2N)[C@H](O)[C@@H]1O | 68 |  | 21900 µM | 4.51 | 6.30 | 790 µM (≈ 359 µg/mL) |  |  |  |  |  |  |  |  |  | 
14 | C[C@H](N)[C@H]1O[C@@H](O[C@@H]2[C@@H](O)[C@H](NC(=O)[C@@H](O)CCN)C[C@H](N)[C@H]2O[C@H]2O[C@H](CO)[C@@H](O)[C@H](O)[C@H]2N)[C@H](O)[C@@H]1O | 2.3 |  |  | 5.28 | 5.64 | 1070 µM (≈ 608 µg/mL) |  |  |  |  |  |  |  |  |  | 
15 | GENTAMICIN SULFATE [listing 2 of 2 here] | 2210 | 20% |  |  |  | 6 µM | 20% | 20% | 20% | 20% | 20% |  | Active |  |  | 
16 | C[C@@H](N)[C@H]1O[C@@H](O[C@@H]2[C@@H](O)[C@H](N)C[C@H](N)[C@H]2O[C@H]2O[C@H](CO)[C@@H](O)[C@H](O)[C@H]2N)[C@H](O)[C@@H]1O | 13 |  |  | 4.55 | 5.68 | 4990 µM (≈ 2340 µg/mL) |  |  |  |  |  |  |  |  |  | 
